From ChEMBL document CHEMBL1137280, “Synthesis and structure-activity studies of novel benzocycloheptanone oxazolidinone antibacterial agents” (Bioorg Med Chem Lett, 2006) come the findings set out here.

Assay type in all cases: functional
One assay concerns Streptococcus pneumoniae. In words: Antibacterial activity against Streptococcus pneumoniae SVI SP-3. The gist of the method: (§1)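 MIC determined by broth microdilution following Clinical and Laboratory Standards Institute (formerly NCCLS) guidelines, across a panel of Gram-positive and fastidious Gram-negative organisms.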
For another assay, the system named is Enterococcus faecalis. In words: Antibacterial activity against Enterococcus faecalis MGH-2 EF1-1. The gist of the method: as §1
A further assay deals with Staphylococcus aureus. In words: Antibacterial activity against Staphylococcus aureus UC-76 SA-1. The gist of the method: as §1
The test system of the next assay is Streptococcus pyogenes. In words: Antibacterial activity against Streptococcus pyogenes C-203. The procedure, abridged: as §1
The subject of a further assay is Escherichia coli. In words: Antibacterial activity against Escherichia coli by transcription and translation assay. The procedure, abridged:
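Coupled in vitro transcription and translation system from Escherichia coli with a luciferase reporter; inhibition is read as loss of luciferase signal.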

The next assay concerns Moraxella catarrhalis. Kind of assay: Antibacterial activity against Moraxella catarrhalis BC-3531. The gist of the method: as §1
For the next assay, the system named is Haemophilus influenzae. In words: Antibacterial activity against Haemophilus influenzae HI3542. The conditions noted are these: HI-3542. The gist of the method:
as §1

As usually defined, the IC50 is the concentration needed to halve the response being measured. A low value points to greater potency in that assay.

≈ marks a conversion by molar mass, not a printed value.

Regarding `CC(=O)NC[C@H]1CN(c2cc3c(cc2F)C(=O)CCCC3)C(=O)O1`, the MIC turned out to be 32 µg/mL (≈ 95.7 µM) against Streptococcus pneumoniae, 64 µg/mL (≈ 191 µM) against Enterococcus faecalis, 64 µg/mL (≈ 191 µM) against Staphylococcus aureus and 32 µg/mL (≈ 95.7 µM) in the assay on Streptococcus pyogenes. Further, in the assay with Escherichia coli, the IC50 was determined as 90 µM.
In the case of `CC(=O)NC[C@H]1CN(c2cc(F)c3c(c2)CCCCC3=O)C(=O)O1`, the MIC with Streptococcus pneumoniae came out at 2 µg/mL (≈ 5.98 µM); in the assay with Enterococcus faecalis it was 4 µg/mL (≈ 12 µM); against Staphylococcus aureus, 8 µg/mL (≈ 23.9 µM); in the assay on Streptococcus pyogenes, 2 µg/mL (≈ 5.98 µM). In the assay with Escherichia coli, the IC50 is 9.4 µM.
Consider `CC(=O)NC[C@H]1CN(c2ccc3c(c2)CCC/C(=C\c2cccn2C)C3=O)C(=O)O1`, for which the MIC against Streptococcus pneumoniae came to 0.25 µg/mL (≈ 0.614 µM); against Enterococcus faecalis it was 0.5 µg/mL (≈ 1.23 µM); in the assay on Moraxella catarrhalis, 4 µg/mL (≈ 9.82 µM); against Staphylococcus aureus it was 1 µg/mL (≈ 2.45 µM); against Haemophilus influenzae, 16 µg/mL (≈ 39.3 µM). The compound also yielded an IC50 in the assay on Escherichia coli of 1.6 µM.
As for `CC(=O)NC[C@H]1CN(c2ccc3c(c2)CCC3=O)C(=O)O1` [PNU-82965], the MIC against Streptococcus pneumoniae was found to be 2 µg/mL (≈ 6.94 µM); against Enterococcus faecalis, 8 µg/mL (≈ 27.7 µM); against Staphylococcus aureus, 8 µg/mL (≈ 27.7 µM); against Streptococcus pyogenes it was 2 µg/mL (≈ 6.94 µM). Further, it took 21 µM to reach half-maximal inhibition in the assay with Escherichia coli (IC50).
As to `CC(=O)NC[C@H]1CN(c2ccc3c(c2)CCC/C(=C\c2cccc(C#N)c2)C3=O)C(=O)O1`, the MIC against Streptococcus pneumoniae turned out to be 0.25 µg/mL (≈ 0.582 µM); in the assay on Enterococcus faecalis it was 0.25 µg/mL (≈ 0.582 µM); with Moraxella catarrhalis it was 2 µg/mL (≈ 4.66 µM); against Staphylococcus aureus, 0.5 µg/mL (≈ 1.16 µM); with Haemophilus influenzae, 32 µg/mL (≈ 74.5 µM). Also, the IC50 in the assay with Escherichia coli was found to be 1.7 µM.
In the case of `CC(=O)NC[C@H]1CN(c2ccc3c(c2)CCC/C(=C\c2ccc(F)cc2)C3=O)C(=O)O1`, the MIC came out at 0.25 µg/mL (≈ 0.592 µM) against Streptococcus pneumoniae; 0.5 µg/mL (≈ 1.18 µM) against Enterococcus faecalis; 2 µg/mL (≈ 4.73 µM) against Moraxella catarrhalis; 0.5 µg/mL (≈ 1.18 µM) in the assay on Staphylococcus aureus; 2 µg/mL (≈ 4.73 µM) against Haemophilus influenzae. Further, the IC50 in the assay with Escherichia coli turned out to be 2.7 µM.
Take `CC(=O)NC[C@H]1CN(c2ccc3c(c2)CCC/C(=C\c2ccsc2)C3=O)C(=O)O1`: the MIC in the assay on Streptococcus pneumoniae came out at 0.125 µg/mL (≈ 0.305 µM); in the assay with Enterococcus faecalis, 0.5 µg/mL (≈ 1.22 µM); with Moraxella catarrhalis it was 1 µg/mL (≈ 2.44 µM); in the assay on Staphylococcus aureus, 2 µg/mL (≈ 4.87 µM); with Haemophilus influenzae, 2 µg/mL (≈ 4.87 µM). Moreover, the IC50 in the assay with Escherichia coli was 1.1 µM.
Turning to `CC(=O)NC[C@H]1CN(c2ccc3c(c2)CCCCC3)C(=O)O1`, the MIC in the assay with Streptococcus pneumoniae was 8 µg/mL (≈ 26.5 µM); in the assay with Enterococcus faecalis, greater than 64 µg/mL; against Staphylococcus aureus, 64 µg/mL (≈ 212 µM); with Streptococcus pyogenes, 2 µg/mL (≈ 6.61 µM). This compound also gave an IC50 in the assay on Escherichia coli of 8 µM.
In the case of `CC(=O)NC[C@H]1CN(c2ccc3c(c2)CCC/C(=C\c2ccc(CCO)cc2)C3=O)C(=O)O1`, the MIC against Streptococcus pneumoniae was determined as 0.25 µg/mL (≈ 0.557 µM); against Enterococcus faecalis, 0.5 µg/mL (≈ 1.11 µM); in the assay on Moraxella catarrhalis, 4 µg/mL (≈ 8.92 µM); against Staphylococcus aureus, 1 µg/mL (≈ 2.23 µM); against Haemophilus influenzae it was 16 µg/mL (≈ 35.7 µM). Besides, in the assay with Escherichia coli, the IC50 worked out at 2.6 µM.
`CC(=O)NC[C@H]1CN(c2cc(F)c3c(c2)CCCC=C3)C(=O)O1`: the MIC was determined as 1 µg/mL (≈ 3.14 µM) against Streptococcus pneumoniae, 2 µg/mL (≈ 6.28 µM) against Enterococcus faecalis, 2 µg/mL (≈ 6.28 µM) in the assay on Staphylococcus aureus and 1 µg/mL (≈ 3.14 µM) with Streptococcus pyogenes. In the assay on Escherichia coli, this compound gave an IC50 of 9.3 µM.
`CC(=O)NC[C@H]1CN(c2ccc3c(c2)CCCCCC3=O)C(=O)O1`: the MIC is 4 µg/mL (≈ 12.1 µM) in the assay on Streptococcus pneumoniae, 8 µg/mL (≈ 24.2 µM) with Enterococcus faecalis, 4 µg/mL (≈ 12.1 µM) in the assay on Staphylococcus aureus and 2 µg/mL (≈ 6.05 µM) in the assay on Streptococcus pyogenes. Besides, the IC50 with Escherichia coli is 5.9 µM.
On to `CC(=O)NC[C@H]1CN(c2ccc3c(c2)CCCC=C3)C(=O)O1`, for which the MIC was 0.5 µg/mL (≈ 1.66 µM) with Streptococcus pneumoniae, 1 µg/mL (≈ 3.33 µM) with Enterococcus faecalis, 1 µg/mL (≈ 3.33 µM) with Staphylococcus aureus and 0.5 µg/mL (≈ 1.66 µM) in the assay on Streptococcus pyogenes. In the assay with Escherichia coli, this compound yielded an IC50 of 1.3 µM.
In the case of `CC(=O)NC[C@H]1CN(c2ccc(C(C)=O)cc2)C(=O)O1` [DUP-721], the MIC was 2 µg/mL (≈ 7.24 µM) against Streptococcus pneumoniae, 2 µg/mL (≈ 7.24 µM) in the assay on Enterococcus faecalis, 2 µg/mL (≈ 7.24 µM) with Staphylococcus aureus and 1 µg/mL (≈ 3.62 µM) against Streptococcus pyogenes. The same compound yielded an IC50 in the assay on Escherichia coli of 7.5 µM.
In the case of `CC(=O)NC[C@H]1CN(c2ccc(N3CCOCC3)c(F)c2)C(=O)O1` [LINEZOLID], the MIC came out at 16 µg/mL (≈ 47.4 µM) against Haemophilus influenzae and 1 µg/mL (≈ 2.96 µM) against Streptococcus pyogenes. The compound also registered an IC50 with Escherichia coli of 3.3 µM.
In the case of `CC(=O)NC[C@H]1CN(c2ccc3c(c2)CCC/C(=C\c2ccc(OCCCN(C)C)cc2)C3=O)C(=O)O1`, the MIC against Streptococcus pneumoniae is 0.125 µg/mL (≈ 0.247 µM); with Enterococcus faecalis, 0.5 µg/mL (≈ 0.989 µM); in the assay with Moraxella catarrhalis it was 4 µg/mL (≈ 7.91 µM); with Staphylococcus aureus, 1 µg/mL (≈ 1.98 µM); in the assay with Haemophilus influenzae, 16 µg/mL (≈ 31.6 µM). Besides, in the assay with Escherichia coli, the concentration for half-maximal inhibition (IC50) is 1.2 µM.
As to `CC(=O)NC[C@H]1CN(c2ccc3c(c2F)CCCCC3=O)C(=O)O1`, the MIC is 4 µg/mL (≈ 12 µM) against Streptococcus pneumoniae, 8 µg/mL (≈ 23.9 µM) in the assay on Enterococcus faecalis, 16 µg/mL (≈ 47.9 µM) with Staphylococcus aureus and 8 µg/mL (≈ 23.9 µM) with Streptococcus pyogenes. The same compound returned an IC50 with Escherichia coli of 8.9 µM.
As to `CC(=O)NC[C@H]1CN(c2cc(F)c3c(c2F)CCCCC3=O)C(=O)O1`, the MIC in the assay on Streptococcus pneumoniae came out at 8 µg/mL (≈ 22.7 µM); against Enterococcus faecalis, 16 µg/mL (≈ 45.4 µM); in the assay on Staphylococcus aureus, 32 µg/mL (≈ 90.8 µM); in the assay with Streptococcus pyogenes, 16 µg/mL (≈ 45.4 µM). Besides, it took 14 µM to reach half-maximal inhibition in the assay with Escherichia coli (IC50).
Regarding `CC(=O)NC[C@H]1CN(c2ccc3c(c2)CCC/C(=C\c2ccncc2)C3=O)C(=O)O1`, the MIC came out at 0.5 µg/mL (≈ 1.23 µM) against Streptococcus pneumoniae; 1 µg/mL (≈ 2.47 µM) in the assay on Enterococcus faecalis; 8 µg/mL (≈ 19.7 µM) in the assay on Moraxella catarrhalis; 1 µg/mL (≈ 2.47 µM) in the assay on Staphylococcus aureus; 16 µg/mL (≈ 39.5 µM) against Haemophilus influenzae. The IC50 in the assay on Escherichia coli was 1.7 µM.
Turning to `CC(=O)NC[C@H]1CN(c2ccc3c(c2)CCC/C(=C\c2ccc(S(C)(=O)=O)cc2)C3=O)C(=O)O1`, the MIC was 0.25 µg/mL (≈ 0.518 µM) with Streptococcus pneumoniae; 0.5 µg/mL (≈ 1.04 µM) in the assay on Enterococcus faecalis; 4 µg/mL (≈ 8.29 µM) with Moraxella catarrhalis; 1 µg/mL (≈ 2.07 µM) against Staphylococcus aureus; 16 µg/mL (≈ 33.2 µM) against Haemophilus influenzae. In addition, in the assay with Escherichia coli, it took 2.8 µM to reach half-maximal inhibition (IC50).
For the compound `CC(=O)NC[C@H]1CN(c2ccc3c(c2)CCC/C(=C\c2ccccc2)C3=O)C(=O)O1`, the MIC in the assay with Streptococcus pneumoniae was 0.25 µg/mL (≈ 0.618 µM); against Enterococcus faecalis, 0.5 µg/mL (≈ 1.24 µM); in the assay on Moraxella catarrhalis it was 4 µg/mL (≈ 9.89 µM); against Staphylococcus aureus, 1 µg/mL (≈ 2.47 µM); in the assay on Haemophilus influenzae it was 16 µg/mL (≈ 39.6 µM). In the assay with Escherichia coli, the IC50 came out at 2.7 µM.
With `CC(=O)NC[C@H]1CN(c2ccc3c(c2)CCC/C(=C\c2ccc(O)cc2)C3=O)C(=O)O1`, the MIC against Streptococcus pneumoniae is 0.125 µg/mL (≈ 0.297 µM); against Enterococcus faecalis it was 0.5 µg/mL (≈ 1.19 µM); against Moraxella catarrhalis, 2 µg/mL (≈ 4.76 µM); in the assay on Staphylococcus aureus, 0.5 µg/mL (≈ 1.19 µM); with Haemophilus influenzae, 8 µg/mL (≈ 19 µM). Half-maximal inhibition in the assay with Escherichia coli (IC50) was put at 0.95 µM.
On to `CC(=O)NC[C@H]1CN(c2ccc3c(c2)CCC/C(=C\c2ccc(OCCN(C)C)cc2)C3=O)C(=O)O1`, for which the MIC with Streptococcus pneumoniae was determined as 0.25 µg/mL (≈ 0.509 µM); in the assay on Enterococcus faecalis, 2 µg/mL (≈ 4.07 µM); in the assay with Moraxella catarrhalis it was 8 µg/mL (≈ 16.3 µM); against Staphylococcus aureus, 2 µg/mL (≈ 4.07 µM); in the assay with Haemophilus influenzae it was 32 µg/mL (≈ 65.1 µM). The compound also registered an IC50 in the assay on Escherichia coli of 1.5 µM.
For the compound `CC(=O)NC[C@H]1CN(c2ccc3c(c2)C(=O)CCC3)C(=O)O1`, the MIC in the assay on Streptococcus pneumoniae was 8 µg/mL (≈ 26.5 µM); in the assay with Enterococcus faecalis, 16 µg/mL (≈ 52.9 µM); in the assay on Staphylococcus aureus, 32 µg/mL (≈ 106 µM); in the assay on Streptococcus pyogenes, 16 µg/mL (≈ 52.9 µM). In addition, it took 4 µM to reach half-maximal inhibition in the assay with Escherichia coli (IC50).
In the case of `CC(=O)NC[C@H]1CN(c2ccc3c(c2)CCCCC3=O)C(=O)O1`, the MIC with Streptococcus pneumoniae turned out to be 0.5 µg/mL (≈ 1.58 µM); with Enterococcus faecalis it was 0.5 µg/mL (≈ 1.58 µM); against Staphylococcus aureus it was 1 µg/mL (≈ 3.16 µM); with Streptococcus pyogenes it was 0.5 µg/mL (≈ 1.58 µM). Moreover, the IC50 in the assay with Escherichia coli came to 3.9 µM.
Regarding `CC(=O)NC[C@H]1CN(c2cnc3c(c2)CCCCC3=O)C(=O)O1`, the MIC was 16 µg/mL (≈ 50.4 µM) against Streptococcus pneumoniae, 8 µg/mL (≈ 25.2 µM) in the assay with Enterococcus faecalis, 8 µg/mL (≈ 25.2 µM) in the assay with Staphylococcus aureus and 4 µg/mL (≈ 12.6 µM) in the assay on Streptococcus pyogenes. Besides, in the assay with Escherichia coli, it took 13 µM to reach half-maximal inhibition (IC50).
